Data on 15 compounds can be found in PMC11463018 (Journal of Enzyme Inhibition and Medicinal Chemistry, 2024).

One may read the IC50 as the concentration that inhibits the measured activity by half. The half-life is the time in which the quantity being followed falls by half. The low end stands for fast loss, the high end for slow loss.

The target in data set [1] is T1, HDAC6 (Homo sapiens, UniProt Q9UBN7).
T1 sequence (Q9UBN7 1-1215): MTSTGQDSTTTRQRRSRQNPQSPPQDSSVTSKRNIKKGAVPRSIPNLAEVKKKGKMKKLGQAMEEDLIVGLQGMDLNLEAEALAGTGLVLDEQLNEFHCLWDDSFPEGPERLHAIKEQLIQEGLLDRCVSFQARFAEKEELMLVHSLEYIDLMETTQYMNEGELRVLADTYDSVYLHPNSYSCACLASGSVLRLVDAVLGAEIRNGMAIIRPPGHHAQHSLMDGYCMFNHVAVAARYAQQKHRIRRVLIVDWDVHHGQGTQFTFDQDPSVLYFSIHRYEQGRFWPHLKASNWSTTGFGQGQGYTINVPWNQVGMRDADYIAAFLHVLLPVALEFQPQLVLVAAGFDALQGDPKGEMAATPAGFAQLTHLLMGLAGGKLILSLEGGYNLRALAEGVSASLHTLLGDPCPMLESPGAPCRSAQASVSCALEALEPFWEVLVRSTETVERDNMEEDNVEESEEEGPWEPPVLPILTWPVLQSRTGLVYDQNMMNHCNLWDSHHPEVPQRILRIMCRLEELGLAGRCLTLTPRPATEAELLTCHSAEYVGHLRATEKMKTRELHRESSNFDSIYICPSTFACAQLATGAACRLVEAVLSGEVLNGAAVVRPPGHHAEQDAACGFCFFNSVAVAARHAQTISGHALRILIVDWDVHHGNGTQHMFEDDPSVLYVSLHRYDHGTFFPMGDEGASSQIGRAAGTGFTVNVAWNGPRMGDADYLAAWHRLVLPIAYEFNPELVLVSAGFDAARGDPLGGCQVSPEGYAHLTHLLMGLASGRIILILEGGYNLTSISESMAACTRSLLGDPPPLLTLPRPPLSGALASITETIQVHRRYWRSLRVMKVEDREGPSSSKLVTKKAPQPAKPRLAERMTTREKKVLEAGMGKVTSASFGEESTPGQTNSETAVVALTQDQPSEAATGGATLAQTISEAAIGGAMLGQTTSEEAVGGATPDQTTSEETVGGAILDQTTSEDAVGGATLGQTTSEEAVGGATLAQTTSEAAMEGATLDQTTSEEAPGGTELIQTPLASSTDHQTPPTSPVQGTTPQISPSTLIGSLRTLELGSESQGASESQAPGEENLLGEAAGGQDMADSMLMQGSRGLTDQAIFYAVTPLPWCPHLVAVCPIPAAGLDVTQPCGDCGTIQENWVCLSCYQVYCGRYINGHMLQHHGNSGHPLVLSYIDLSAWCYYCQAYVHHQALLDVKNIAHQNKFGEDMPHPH
The data set is described as follows: In vitro HDAC enzyme assay. It counts as biochemical.

Data set [2] deals with JAK1 (Homo sapiens, UniProt P23458). The data set is described as follows: Kinase inhibition assay. It counts as biochemical.
For data set [3], the system named is RPMI-8226. Briefly: cells. The following applies: Homo sapiens, RPMI-8226, read-out: Antiproliferative effect IC50, RPMI-8226. It counts as cell-based.
Data set [4] relates to MDA-MB-231. The data set is described as follows: cells. The data set is classed as cell-based. To be noted: Homo sapiens, MDA-MB-231, read-out: Antiproliferative effect IC50, MDA-MB-231.
Data set [5] can be described thus: Microsomal stability assay. The data set is classed as in vitro ADME. To be noted: human, human liver microsomes, pH 7.4. The essentials:
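Human liver microsomes at 0.8 mg/mL, with magnesium chloride and potassium phosphate buffer (pH 7.4), incubated with test compound at 0.5 μM. Mix prewarmed 5 min at 37 °C, then started with NADPH. Stopped at 0, 5, 10, 15, 30, 60 or 90 min with ice-cold ethyl acetate, spun 4000 rpm for 10 min at 4 °C. Supernatant analysed by LC-MS/MS and half-life determined.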
In general terms: Liver microsomes are vesicles of endoplasmic reticulum, rich in cytochrome P450 enzymes.

Chain of JAK1 (P23458 whole entry): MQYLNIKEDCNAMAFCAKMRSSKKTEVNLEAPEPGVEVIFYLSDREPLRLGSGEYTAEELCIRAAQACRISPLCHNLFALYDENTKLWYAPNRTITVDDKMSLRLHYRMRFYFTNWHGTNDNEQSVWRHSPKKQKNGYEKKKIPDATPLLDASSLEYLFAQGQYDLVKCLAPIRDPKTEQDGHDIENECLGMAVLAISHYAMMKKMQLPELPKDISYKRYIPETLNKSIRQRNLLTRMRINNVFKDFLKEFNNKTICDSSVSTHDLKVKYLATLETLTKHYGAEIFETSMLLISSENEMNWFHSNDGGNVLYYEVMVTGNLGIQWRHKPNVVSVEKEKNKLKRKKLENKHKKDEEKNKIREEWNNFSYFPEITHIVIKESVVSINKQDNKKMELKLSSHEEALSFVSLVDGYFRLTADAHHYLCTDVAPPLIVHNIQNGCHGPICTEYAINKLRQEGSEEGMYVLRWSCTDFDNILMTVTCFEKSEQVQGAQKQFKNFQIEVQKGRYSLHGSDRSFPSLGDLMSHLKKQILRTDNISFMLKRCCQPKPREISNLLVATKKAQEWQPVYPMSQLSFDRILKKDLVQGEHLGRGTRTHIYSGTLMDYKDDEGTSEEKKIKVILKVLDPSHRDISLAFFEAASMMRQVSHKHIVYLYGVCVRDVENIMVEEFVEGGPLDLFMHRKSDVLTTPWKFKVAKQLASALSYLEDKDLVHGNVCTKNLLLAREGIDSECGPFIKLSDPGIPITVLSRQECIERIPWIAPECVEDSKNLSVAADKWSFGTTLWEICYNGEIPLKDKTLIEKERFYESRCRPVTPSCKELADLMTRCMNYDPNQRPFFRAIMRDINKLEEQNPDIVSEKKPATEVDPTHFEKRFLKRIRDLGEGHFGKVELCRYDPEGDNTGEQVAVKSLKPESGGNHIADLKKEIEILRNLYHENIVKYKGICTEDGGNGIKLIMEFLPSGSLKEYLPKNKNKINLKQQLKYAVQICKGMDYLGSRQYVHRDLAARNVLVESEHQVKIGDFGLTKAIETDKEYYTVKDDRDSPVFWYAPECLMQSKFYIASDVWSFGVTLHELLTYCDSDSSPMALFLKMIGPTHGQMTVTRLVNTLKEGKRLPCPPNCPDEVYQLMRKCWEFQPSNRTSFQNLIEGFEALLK

For `O=C(NO)c1ccc(CNc2nc3cccc(-c4ccccc4)n3n2)cc1` [Compound 16a, N-hydroxy-4-(((5-phenyl-[1,2, 4]triazolo[1,5-a]pyridin-2-yl)amino)methyl)benzamide], the IC50 in data set [1] is 9.5 ± 0.72 nM; in data set [2], 320 ± 18 nM; in data set [3], 460 ± 30 nM; in data set [4], 900 ± 30 nM.
With `COc1ccc(-c2cccc3nc(NCc4ccc(C(=O)NO)cc4)nn23)cc1` [Compound 16b, N-hydroxy-4-(((5–(4-methoxyphenyl)-[1,2, 4]triazolo[1,5-a]pyridin-2-yl)amino)methyl)benzamide], the IC50 in data set [1] was 8.75 ± 0.46 nM; in data set [2], 146 ± 8.5 nM; in data set [3] it was 290 ± 10 nM; in data set [4] it was 840 ± 40 nM.
For the compound `COc1cccc(-c2cccc3nc(NCc4ccc(C(=O)NO)cc4)nn23)c1` [Compound 16c, N-hydroxy-4-(((5–(3-methoxyphenyl)-[1,2, 4]triazolo[1,5-a]pyridin-2-yl)amino)methyl)benzamide], the IC50 in data set [1] was found to be 8.4 ± 0.39 nM; in data set [2] it was 190 ± 10 nM; in data set [3], 310 ± 20 nM; in data set [4], 950 ± 20 nM.
In the case of `COc1ccccc1-c1cccc2nc(NCc3ccc(C(=O)NO)cc3)nn12` [Compound 16d, N-hydroxy-4-(((5–(2-methoxyphenyl)-[1,2, 4]triazolo[1,5-a]pyridin-2-yl)amino)methyl)benzamide], the IC50 in data set [1] is 10.2 ± 0.8 nM; in data set [2], 750 ± 30 nM.
As to `Cc1ccc(-c2cccc3nc(NCc4ccc(C(=O)NO)cc4)nn23)cc1` [Compound 16e, N-hydroxy-4-(((5-(p-tolyl)-[1,2, 4]triazolo[1,5-a]pyridin-2-yl)amino)methyl)benzamide], the values for the concentration for half-maximal inhibition (IC50) in data set [1] and in data set [2] were 11 ± 0.7 nM and 304 ± 16 nM, respectively.
Taken in the same sequence, the figures for `Cc1cccc(-c2cccc3nc(NCc4ccc(C(=O)NO)cc4)nn23)c1` [Compound 16f, N-hydroxy-4-(((5-(m-tolyl)-[1,2, 4]triazolo[1,5-a]pyridin-2-yl)amino)methyl)benzamide] were 13.7 ± 0.88 nM and 315 ± 15 nM.
As for `Cc1ccccc1-c1cccc2nc(NCc3ccc(C(=O)NO)cc3)nn12` [Compound 16g, N-hydroxy-4-(((5-(o-tolyl)-[1,2, 4]triazolo[1,5-a]pyridin-2-yl)amino)methyl)benzamide], the concentration for half-maximal inhibition (IC50) in data set [1] amounted to 16 ± 1.1 nM; in data set [2] it was 550 ± 32 nM.
For the compound `O=C(NO)c1ccc(CNc2nc3cccc(-c4cccc(Cl)c4)n3n2)cc1` [Compound 16h, 4-(((5–(3-chlorophenyl)-[1,2, 4]triazolo[1,5-a]pyridin-2-yl)amino)methyl)-N-hydroxybenzamide], the results for the IC50 in data set [1] and in data set [2] were 9.65 ± 0.23 nM and 365 ± 25 nM, respectively.
Consider `O=C(NO)c1ccc(CNc2nc3cccc(-c4ccccc4Cl)n3n2)cc1` [Compound 16i, 4-(((5–(2-chlorophenyl)-[1,2, 4]triazolo[1,5-a]pyridin-2-yl)amino)methyl)-N-hydroxybenzamide], for which the figures for the IC50 in data set [1] and in data set [2] were 12.2 ± 0.3 nM and 400 ± 28 nM, respectively.
Take `O=C(NO)c1ccc(CNc2nc3cccc(-c4ccc(F)cc4)n3n2)cc1` [Compound 16j, 4-(((5–(4-fluorophenyl)-[1,2, 4]triazolo[1,5-a]pyridin-2-yl)amino)methyl)-N-hydroxybenzamide]: the IC50 in data set [1] amounted to 8.9 ± 0.16 nM; in data set [2], 295 ± 16 nM; in data set [3], 280 ± 60 nM; in data set [4], 880 ± 60 nM.
With `O=C(NO)c1ccc(CNc2nc3cccc(-c4ccc(Cl)c(Cl)c4)n3n2)cc1` [Compound 16k, 4-(((5–(3,4-dichlorophenyl)-[1,2, 4]triazolo[1,5-a]pyridin-2-yl)amino)methyl)-N-hydroxybenzamide], the IC50 worked out at 6.15 ± 0.12 nM in data set [1] and 390 ± 24 nM in data set [2].
Take `O=C(NO)c1ccc(CNc2nc3cccc(-c4ccc(C(F)(F)F)cc4)n3n2)cc1` [Compound 16l, N-hydroxy-4-(((5–(4-(trifluoromethyl)phenyl)-[1,2, 4]triazolo[1,5-a]pyridin-2-yl)amino)methyl)benzamide]: the IC50 came to 11.4 ± 0.88 nM in data set [1] and 460 ± 8 nM in data set [2].
Taken in the same sequence, the figures for `O=C(NO)c1ccc(CNc2nc3cccc(-c4cc(C(F)(F)F)cc(C(F)(F)F)c4)n3n2)cc1` [Compound 16m, 4-(((5–(3,5-bis(trifluoromethyl)phenyl)-[1,2, 4]triazolo[1,5-a]pyridin-2-yl)amino)methyl)-N-hydroxybenzamide] were 20.5 ± 0.78 nM and 685 ± 50 nM.
For the compound `O=C(Nc1nc2cccc(-c3ccc(CN4CCS(=O)(=O)CC4)cc3)n2n1)C1CC1` [Filgotinib, reference compound], the IC50 in data set [3] is 17500 ± 1000 nM; in data set [4], 27200 ± 1500 nM.
With `O=C(CCCCCCC(=O)Nc1ccccc1)NO` [SAHA, vorinostat, reference compound], the half-life at 0.5 μM in data set [5] is 6.8 h.
